Assay results reported in ChEMBL document CHEMBL1687826, “Flow cytometry as a tool to determine the effects of cell wall-active antibiotics on vancomycin-susceptible and -resistant Enterococcus faecalis strains” (Antimicrob Agents Chemother, 2011).
Activity calls are given as the source filed them. No cut-off for these calls is given here.

What was measured:
[1] = system: Enterococcus faecalis; experiment: Antibacterial activity against […] Enterococcus faecalis BM4316 assessed as membrane potential/size ratio at 0.25 to 1 times MIC after 1 hr […]; assay type: functional, organism-based
[2] = system: Enterococcus faecalis; experiment: Antibacterial activity against vancomycin-susceptible Enterococcus faecalis JH2-2 using BHI broth by macrodilution method; assay type: functional
Method in brief: (§1)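 Macrodilution per CLSI in BHI broth at 37°C, with 50 μg/ml free Ca2+ for daptomycin; MIC read as lowest concentration with no growth after 1 day.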

[3] = system: Enterococcus faecalis; experiment: Antibacterial activity against […] Enterococcus faecalis BM4275 using BHI broth by macrodilution method; assay type: functional; method in brief: as §1
[4] = system: Enterococcus faecalis; experiment: Antibacterial activity against […] Enterococcus faecalis BM4275 assessed as membrane potential/size ratio at 0.25 to 1 times MIC after 1 hr […]; assay type: functional, organism-based
[5] = system: Enterococcus faecalis; experiment: Antibacterial activity against […] Enterococcus faecalis BM4316 assessed as dismorphic bacterial chains at 1 times MIC after 1 hr by confocal microscopy
[6] = system: Enterococcus faecalis; experiment: Antibacterial activity against […] Enterococcus faecalis BM4275 assessed as decrease in bacterial count at 4 times MIC after 180 mins using BHI broth; assay type: functional, organism-based
Method in brief: (§2)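 Exponential-phase suspension (10^5 CFU/ml) in BHI, 37°C, exposed to 4× MIC for 180 min alongside antibiotic-free control; daptomycin medium carried 50 μg/ml free Ca2+. Survivors counted on BHI agar; value is mean difference in log10 CFU/ml with versus without antibiotic, 4 independent experiments, mean ± SD.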

[7] = system: Enterococcus faecalis; experiment: Antibacterial activity against vancomycin-susceptible Enterococcus faecalis JH2-2 assessed as decrease in bacterial count at 4 times MIC after 180 mins using BHI broth; assay type: functional, organism-based; method in brief: as §2
[8] = system: Enterococcus faecalis; experiment: Antibacterial activity against vancomycin-susceptible Enterococcus faecalis JH2-2 assessed as membrane potential/size ratio at 0.25 to 1 times MIC after 1 hr by flow cytometry
[9] = system: Enterococcus faecalis; experiment: Drug uptake in vancomycin[…]-type Enterococcus faecalis BM4275 assessed as red-fluorescent bacteria at 1 times MIC after 1 hr by confocal microscopy
[10] = system: Enterococcus faecalis; experiment: Drug uptake in vancomycin[…]-type Enterococcus faecalis BM4316 assessed as red-fluorescent bacteria at 1 times MIC after 1 hr by confocal microscopy
[11] = system: Enterococcus faecalis; experiment: Antibacterial activity against […] Enterococcus faecalis BM4275 assessed as dismorphic bacterial chains at 1 times MIC after 1 hr by confocal microscopy
[12] = system: Enterococcus faecalis; experiment: Antibacterial activity against […] Enterococcus faecalis BM4316 assessed as increase in cell size at 0.25 times MIC after 30 to 90 mins by flow cytometric analysis relative to control; assay type: functional, organism-based
Method in brief: (§3)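 10^5 CFU/ml exponential cells in BHI, 37°C, exposed to 0.25× or 1× MIC (daptomycin with 50 μg/ml free Ca2+) for 30, 60, 90 min, then diluted to ca. 10^4 CFU/ml in PBS. Flow cytometry forward scatter, log amplifiers, 5,000 events; % increase in size versus untreated control, triplicate, mean ± SD; Kruskal-Wallis then Mann-Whitney.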

[13] = system: Enterococcus faecalis; experiment: Antibacterial activity against vancomycin-susceptible Enterococcus faecalis JH2-2 assessed as dismorphic bacterial chains at 1 times MIC after 1 hr using BacLight Live/Dead kit by confocal microscopy
[14] = system: Enterococcus faecalis; experiment: Antibacterial activity against […] Enterococcus faecalis BM4316 using BHI broth by macrodilution method; assay type: functional; method in brief: as §1
[15] = system: Enterococcus faecalis; experiment: Antibacterial activity against vancomycin-susceptible Enterococcus faecalis JH2-2 assessed as increase in cell size at 0.25 times MIC after 30 to 90 mins by flow cytometric analysis relative to control; assay type: functional, organism-based; method in brief: as §3
[16] = system: Enterococcus faecalis; experiment: Antibacterial activity against […] Enterococcus faecalis BM4316 assessed as decrease in bacterial count at 4 times MIC after 180 mins using BHI broth; assay type: functional, organism-based; method in brief: as §2
[17] = system: Enterococcus faecalis; experiment: Drug uptake in vancomycin-susceptible Enterococcus faecalis JH2-2 assessed as red-fluorescent bacteria at 1 times MIC after 1 hr by confocal microscopy
[18] = system: Enterococcus faecalis; experiment: Antibacterial activity against […] Enterococcus faecalis BM4275 assessed as increase in cell size at 0.25 times MIC after 30 to 90 mins by flow cytometric analysis relative to control; assay type: functional, organism-based; method in brief: as §3
[19] = system: Enterococcus faecalis; experiment: Antibacterial activity against […] Enterococcus faecalis BM4316 assessed as change in CFU count at 1 times MIC after 30 to 90 mins; assay type: functional, organism-based
Method in brief: (§4)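 Exponentially growing cells, 10^5 CFU/ml in BHI at 37°C, exposed to 1× MIC antibiotic (daptomycin medium with 50 μg/ml free Ca2+) for 30, 60 and 90 min; viable counts by enumeration on BHI agar.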

[20] = system: Enterococcus faecalis; experiment: Antibacterial activity against vancomycin-susceptible Enterococcus faecalis JH2-2 assessed as change in CFU count at 1 times MIC after 30 to 90 mins; assay type: functional, organism-based; method in brief: as §4
[21] = system: Enterococcus faecalis; experiment: Antibacterial activity against […] Enterococcus faecalis BM4316 assessed as increase in cell size at 1 times MIC after 30 to 90 mins by flow cytometric analysis relative to control; assay type: functional, organism-based; method in brief: as §3
[22] = system: Enterococcus faecalis; experiment: Antibacterial activity against vancomycin-susceptible Enterococcus faecalis JH2-2 assessed as increase in cell size at 1 times MIC after 30 to 90 mins by flow cytometric analysis relative to control; assay type: functional, organism-based
Method in brief: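 Exponentially growing cells at 10^5 CFU/ml in BHI broth at 37°C were exposed to 0.25× or 1× MIC and sampled at 30, 60 and 90 min. Untreated controls were run alongside. Cells were diluted to ca. 10^4 CFU/ml in PBS and gated on log forward scatter for 5,000 events. Runs were in triplicate, reported as mean % size increase versus control.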

[23] = system: Enterococcus faecalis; experiment: Antibacterial activity against […] Enterococcus faecalis BM4275 assessed as increase in cell size at 1 times MIC after 30 to 90 mins by flow cytometric analysis relative to control; assay type: functional, organism-based; method in brief: as §3
[24] = system: Enterococcus faecalis; experiment: Antibacterial activity against […] Enterococcus faecalis BM4275 assessed as change in CFU count at 1 times MIC after 30 to 90 mins; assay type: functional, organism-based; method in brief: as §4
[25] = system: Staphylococcus aureus; experiment: Antibacterial activity against Staphylococcus aureus ATCC 29213 assessed as cells with altered cell wall morphology at 8 times MIC after 60 mins; assay type: functional

Structure (SMILES)	Activity [1]	Activity [2] [µg/mL]	Activity [3] [µg/mL]	Activity [4]	Activity [5]	Activity [6]	Activity [7]	Activity [8]	Drug uptake [9]	Drug uptake [10]	Activity [11]	Activity [12]	Activity [13]	Activity [14] [µg/mL]	Activity [15]	Activity [16]	Drug uptake [17]	Activity [18]	Activity [22]	also measured
CCCCCCCCCCNCCN[C@@]1(C)C[C@H](O[C@H]2[C@H](Oc3c4cc5cc3Oc3ccc(cc3Cl)[C@@H](O)[C@@H](NC(=O)[C@@H](CC(C)C)NC)C(=O)N[C@@H](CC(N)=O)C(=O)N[C@H]5C(=O)N[C@H]3C(=O)N[C@H](C(=O)N[C@H](C(=O)O)c5cc(O)c(CNCP(=O)(O)O)c(O)c5-c5cc3ccc5O)[C@H](O)c3ccc(c(Cl)c3)O4)O[C@H](CO)[C@@H](O)[C@@H]2O)O[C@@H](C)[C@H]1O [TELAVANCIN]	inactive	1	1	inactive	inactive	Active	Active	inactive	Active	Active	inactive	Active	inactive	4	Active	Active	Active	Active	–	–
CN[C@H](CC(C)C)C(=O)N[C@H]1C(=O)N[C@@H](CC(N)=O)C(=O)N[C@H]2C(=O)N[C@H]3C(=O)N[C@H](C(=O)N[C@@H](C(=O)O)c4cc(O)cc(O)c4-c4cc3ccc4O)[C@H](O)c3ccc(c(Cl)c3)Oc3cc2cc(c3O[C@@H]2O[C@H](CO)[C@@H](O)[C@H](O)[C@H]2O[C@H]2C[C@](C)(NCCCCNc3cc(C(F)(F)F)nc4cc(Cl)ccc34)[C@H](O)[C@H](C)O2)Oc2ccc(cc2Cl)[C@H]1O	inactive	–	–	inactive	inactive	Active	Active	inactive	–	–	inactive	Active	inactive	–	Active	Active	–	–	–	–
CN[C@H](CC(C)C)C(=O)N[C@H]1C(=O)N[C@@H](CC(N)=O)C(=O)N[C@H]2C(=O)N[C@H]3C(=O)N[C@H](C(=O)N[C@H](C(=O)O)c4cc(O)cc(O)c4-c4cc3ccc4O)[C@H](O)c3ccc(c(Cl)c3)Oc3cc2cc(c3O[C@@H]2O[C@H](CO)[C@@H](O)[C@H](O)[C@H]2O[C@H]2C[C@](C)(NCCCCNc3cc(C(F)(F)F)nc4cc(Cl)ccc34)[C@H](O)[C@H](C)O2)Oc2ccc(cc2Cl)[C@H]1O [listing 1 of 2 here]	–	0.5	2	–	–	–	–	–	–	–	–	–	–	4	–	–	–	–	–	–
CCCCCCCCCC(=O)N[C@@H](Cc1c[nH]c2ccccc12)C(=O)N[C@H](CC(N)=O)C(=O)N[C@@H](CC(=O)O)C(=O)N[C@@H]1C(=O)NCC(=O)N[C@@H](CCCN)C(=O)N[C@@H](CC(=O)O)C(=O)N[C@H](C)C(=O)N[C@@H](CC(=O)O)C(=O)NCC(=O)N[C@H](CO)C(=O)N[C@@H]([C@H](C)CC(=O)O)C(=O)N[C@@H](CC(=O)c2ccccc2N)C(=O)O[C@@H]1C	inactive	2	2	inactive	Active	Active	Active	inactive	Active	Active	Active	Active	Active	2	Active	Active	Active	Active	Active	Activity [19]: Active; Activity [20]: Active; Activity [21]: Active; Activity [23]: Active; Activity [24]: Active; Activity [25]: >90%
CN[C@H](CC(C)C)C(=O)N[C@H]1C(=O)N[C@@H](CC(N)=O)C(=O)N[C@H]2C(=O)N[C@H]3C(=O)N[C@H](C(=O)N[C@H](C(=O)O)c4cc(O)cc(O)c4-c4cc3ccc4O)[C@H](O)c3ccc(c(Cl)c3)Oc3cc2cc(c3O[C@@H]2O[C@H](CO)[C@@H](O)[C@H](O)[C@H]2O[C@H]2C[C@](C)(N)[C@H](O)[C@H](C)O2)Oc2ccc(cc2Cl)[C@H]1O [VANCOMYCIN]	inactive	4	256	inactive	inactive	Active	Active	inactive	Active	Active	inactive	–	inactive	512	Active	Active	Active	–	Active	–
CN[C@H](CC(C)C)C(=O)N[C@H]1C(=O)N[C@@H](CC(N)=O)C(=O)N[C@H]2C(=O)N[C@H]3C(=O)N[C@H](C(=O)N[C@H](C(=O)O)c4cc(O)cc(O)c4-c4cc3ccc4O)[C@H](O)c3ccc(c(Cl)c3)Oc3cc2cc(c3O[C@@H]2O[C@H](CO)[C@@H](O)[C@H](O)[C@H]2O[C@H]2C[C@](C)(NCCCCNc3cc(C(F)(F)F)nc4cc(Cl)ccc34)[C@H](O)[C@H](C)O2)Oc2ccc(cc2Cl)[C@H]1O [listing 2 of 2 here]	–	–	–	–	–	–	–	–	Active	Active	–	–	–	–	–	–	Active	–	–	–
